Variants at the floor of the assay were thinned out.
B1: tRNA (parent)
chain: GUUCCGUUGGCGUAAUGGUAACGCGUCUCCCUCCUAAGGAGAAGACUGCGGGUUCGAGUCCCGUACGGAACG

Variants of: B1
Assay: yeast fitness relative to wild type (ratio to wild type); higher = fitter; tRNA-Arg(CCU), competitive growth, 37 C, YPD
In short: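 The tRNA-Arg(CCU) gene variants were made by chemical synthesis with a 3% per-site mutation rate at 69 sites and inserted at the native genomic locus of Saccharomyces cerevisiae. After pooling, the strains were competed in YPD at 37°C for 24 hours in six parallel replicates. Gene amplicons from the start population and each end population were read by 100-nucleotide paired-end sequencing, and Darwinian fitness relative to wild type was taken from genotype frequency changes. Genotypes needed ≥ 100 starting reads, and estimates < 0.5 were set to 0.5.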

Compared with GUUCCGUUGGCCUAAUGGUAACGCGUCUCCCUCCUAAGGAGAUGACUGCGGGUUCGAGUCCCGUACGGAACG [G12C A43U], GUUCCGUUGGCCUAAUGGUCACGCGUCUCCCUCCUAAGGAGAAGACUGCAGGUUCGAGUUCCGUACGGAACG [G12C A20C G50A C60U] is lower in yeast fitness: 0.892 for the first, 0.56 for the second.

GUUCCGUUGGCCUAAUGGUAACGCGUCUCCCUCCUCAGGAGAAGACUGCAGGUUCGAGUCCCGUACGGAACG [G12C A36C G50A] and GUUCCGUUGGCCUAAUGGUAACGUGUCUCCCUCCUAAGGAGAAGAUUGGGGGUUCGAGUCCAGUACGGAACG [G12C C24U C46U C49G C62A] cannot be ordered by yeast fitness: no more than 0.5 for the first, no more than 0.5 for the second.

GUUCCGUUGGCCUAAUGGUAACGCGUCUGCCUCCUAAGGAGAAGAGUGCGAAUUCGAGUCCCGUACGGAACG [G12C C29G C46G G51A G52A] and GUUCCGUUGGCCUAAUGGUAACGUGUCUCCCUCCUAAGGAGAAGAUUGGGGGUUCGAGUCCCGUACGGAACG [G12C C24U C46U C49G] cannot be ordered by yeast fitness: no more than 0.5 for the first, no more than 0.5 for the second.

Compared with GUUCCGUUGGCCUAAUGGUAAUGCGUCUCCAUCCUAAGGAGAAGACUGCGGGUUCGAGUGCCGUACGGAACG [G12C C22U C31A C60G], GUUCCGUUGGCCUAAUGGUAACGCGUUUCCCUCCUAAGGAGAAGACUGCGGGUUCGAGUCCCGUACGGAACG [G12C C27U] is higher in yeast fitness: no more than 0.5 for the first, 0.805 for the second.

First: GUUCCGUUGGCCUAAUGGUUACGCAUCUCCCUCCUGAGGAGAAGAAUGCGGGUACGAGUCCCGUACGGAUCG [G12C A20U G25A A36G C46A U54A A70U]
Second: GUUCCGUUGGCCUAAUGGUAACGCGUUUCCCUCCUAAGGAGAAGACUGCGGGUUCGAGUCCCGUACGGUACG [G12C C27U A69U]
The yeast fitness of the first is lower: no more than 0.5 for the first, 0.599 for the second.

Compared with GUUCCGUUGGCCUAAUGGUAAUGCGUCUCCCUCCUAAGGAGACGACUGCGGGUUCGAGUCCCGUACGCAACG [G12C C22U A43C G68C], GUUCCGUUGGCCUAAUGGUAACGCGUCUCCCUCCUAAGGAGAAGCCUGCGGGUUCGAGUCCCGUACGGAACG [G12C A45C] is higher in yeast fitness: 0.556 for the first, 0.75 for the second.

Going from GUUCCGUUGGCCUAAUGGUAAUGCGUCUCCCUCCUAAGGAGAAGACUGCGGGUCCGAGUCUCGUACGAAACG [G12C C22U U54C C61U G68A] to GUUCCGUUGGCCUAAUGGUUACGCGUCUCCCUUCUAAGGAGAAGACUGCGGGUUCGAGUCCCGUACGGAACG [G12C A20U C33U], the yeast fitness rises from no more than 0.5 to 0.555.

Going from GUUCCGUUGGCCUAAUGGUAACGCGUCUCCCUCCUAAGGAGAAGUCUGCGGGUUCGAGUCGCGUACGGAACG [G12C A45U C61G] to GUUCCGUUGGCCUAAUGGUAACGGGUCUCCCUCCUAAGGAGAAGACUGCGGGUUCGAGUACCGUACGGAACG [G12C C24G C60A], the yeast fitness falls from 0.528 to no more than 0.5.

GUUCCGUUGGCCUAAUGGUCACGCGUCUCCGUCCUAAGGAGAAGACUGCGGGUUCGAGUCCCGUAAGGAACG [G12C A20C C31G C66A] and GUUCCGUUGGCCUAAUGGUAACGGGUCUCCCUCCUAAGGGGAAGACUGCGGGUUCGAGUCCCGUACGGAACG [G12C C24G A40G] cannot be ordered by yeast fitness: no more than 0.5 for the first, no more than 0.5 for the second.

GUUCCGUUGGCCUAAUGGUAUCGCGUCUCCCUCUUAAGGAGAAGACUGCGGGUUCGAGUCCCGUACGGCACG [G12C A21U C34U A69C] and GUUCCGUUGGCCUAAUGGUCACGCGUCUCCGUCCUAAGGAGAAGACUGCGGGUUCGAGUCCCGAACGGAACG [G12C A20C C31G U64A] cannot be ordered by yeast fitness: no more than 0.5 for the first, no more than 0.5 for the second.

First: GUUCCGUUGGCCUAAUGGUAAUGCGUCACCCUCCUAAGGAGAAGACUGCGGGUUCGAGUCCCGUACGGAACG [G12C C22U U28A]
Second: GUUCCGUUGGCCUAAUGGUAACGCGUUUCCCUCCUAAGGAGAAGACUGCAGGUUCGAGUCCCGUACGGAACG [G12C C27U G50A]
The yeast fitness of the first is higher: 0.52 for the first, no more than 0.5 for the second.

Going from GUUCCGUUGGCCUAAUGGUAACGCGUCUACCUCCUAAGGAGAAGACUGCGGGUUCGAGUCCCGUACGGAACG [G12C C29A] to GUUCCGUUGGCCUAAUGGUAACGCGUCUUCCUCCUAAGGAGAAGACUGCGGGUUCGAGUCCCGUACGGAACG [G12C C29U], the yeast fitness rises from 0.684 to 0.85.

Going from GUUCCGUUGGCCUAAUGGUAACGCGUCUCCCUCCUAAGGAGAAGACUGCGGGUUCGAGUCCCGUACGGCACG [G12C A69C] to GUUCCGUUGGCCUAAUGGUAACGCGUCUCCCUCCUAAGGAGACGACUGCGGGUUCGAGUCGCGUACGGAACG [G12C A43C C61G], the yeast fitness falls from 0.806 to no more than 0.5.

Going from GUUCCGUUGGCCUAAUGGUAACGCGUUUCCCUCCUAAGGAGAAGACUGCGGGUUCGACUCCCGUACGGCACG [G12C C27U G58C A69C] to GUUCCGUUGGCCUAAUGGUAACGCGUCUCCCUCCUAAGGGGAAGACUGCGGGUUCGAGUCCCGUACGGAACG [G12C A40G], the yeast fitness rises from 0.657 to 0.683.

First: GUUCCGUUGGCCUAAUGGUAACGCGUCUCCCUCCUAAGGCGAAGACUGCGGGUUCGAGUCCCGUACGGAACG [G12C A40C]
Second: GUUCCGUUGGCCUAAUGGUAAAGCGUCUCCCUCCUAAGGAGAAGACUGCGGGUUCGAGUCCCGUACGGAACG [G12C C22A]
The yeast fitness of the first is lower: 0.722 for the first, 1 for the second.

Going from GUUCCGUUGGCCUAAUGGUAACGCGUCUCCCUCCUAGAGAGAAGUCUGCGGGUUCGAGUCCCGUACGGAACG [G12C A37G G38A A45U] to GUUCCGUUGGCCUAAUGGUUACGCGUCUCUCUCCUAAGGAGAAGACUGUGGGUUUGAGUCCCGUAUGGAACG [G12C A20U C30U C49U C55U C66U], the yeast fitness rises from 0.506 to 0.559.

Compared with GUUCCGUUGGCCUAAUGGUAACGCGUCUCCCUCCUAAGGGGAAGACUGCGGGUUCGACUCGCGUCCGGAACG [G12C A40G G58C C61G A65C], GUUCCGUUGGCCUAAUGGUAAGGCGUCUCCCUCCUAAGGCGAAGACUGCGGGUUCGAGUCCCGUACGGAACG [G12C C22G A40C] is higher in yeast fitness: no more than 0.5 for the first, 1.03 for the second.

GUUCCGUUGGCCUAAUGGUAAGACGUCUCCCUCCUACGGAGACGACUGCGGGUUCGAGUCCGAUAGGGGACG [G12C C22G G23A A37C A43C C62G G63A C66G A69G] and GUUCCGUUGGCCUAAUGGUAACGCGUGUCCCUCCUAGGGAGAAGACUGCGGGUUCGAGUCCCGUACGGAACG [G12C C27G A37G] cannot be ordered by yeast fitness: no more than 0.5 for the first, no more than 0.5 for the second.

Variant GUUCCGUUGGCCUAAUGGUAACGUGUCUCCCUCCUAAGGAGAAGACUGCGGGUUCGAGUCCCGUACCGAACG [G12C C24U G67C] has a yeast fitness of 0.536.

— the RNAGym collection of RNA variant scans (doi:10.1126/science.aae0568)
